{"source": "ChEMBL document CHEMBL1140589", "about": "“Dipeptidyl-alpha,beta-epoxyesters as potent irreversible inhibitors of the cysteine proteases cruzain and rhodesain” (Bioorg Med Chem Lett, 2007)", "key": {"[1]": {"molecular_target": "Cruzipain (Trypanosoma cruzi) (UniProt P25779)", "sequence (P25779 123-467 limits assumed)": "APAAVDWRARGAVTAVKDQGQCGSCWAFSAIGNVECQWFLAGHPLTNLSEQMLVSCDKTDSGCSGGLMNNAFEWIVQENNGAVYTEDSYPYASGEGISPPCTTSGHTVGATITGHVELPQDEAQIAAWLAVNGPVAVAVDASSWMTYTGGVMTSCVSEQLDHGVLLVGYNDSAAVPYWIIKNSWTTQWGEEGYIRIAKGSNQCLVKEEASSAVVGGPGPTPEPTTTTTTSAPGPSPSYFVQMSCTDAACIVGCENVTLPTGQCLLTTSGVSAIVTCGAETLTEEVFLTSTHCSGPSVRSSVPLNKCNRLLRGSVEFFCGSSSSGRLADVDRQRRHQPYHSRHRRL", "experiment": "Ratio of kinact to ki for cruzain", "set-up": "unit not given here", "how_it_was_run": "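Continuous assay: enzyme was added by the instrument to inhibitor dilutions with Z-Phe-Arg-AMC in pH 5.5 acetate/DTT buffer while fluorescence was recorded. Progress curves were followed 5 min at 25 °C over a 10-fold dilution range of inhibitor. kobs came from pseudo-first-order fits. For hyperbolic kobs dependence, kinact and Ki were fitted by nonlinear regression to a two-step irreversible mechanism with substrate correction.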"}, "[2]": {"molecular_target": "Cruzipain (Trypanosoma cruzi, UniProt P25779)", "sequence (P25779 whole entry)": "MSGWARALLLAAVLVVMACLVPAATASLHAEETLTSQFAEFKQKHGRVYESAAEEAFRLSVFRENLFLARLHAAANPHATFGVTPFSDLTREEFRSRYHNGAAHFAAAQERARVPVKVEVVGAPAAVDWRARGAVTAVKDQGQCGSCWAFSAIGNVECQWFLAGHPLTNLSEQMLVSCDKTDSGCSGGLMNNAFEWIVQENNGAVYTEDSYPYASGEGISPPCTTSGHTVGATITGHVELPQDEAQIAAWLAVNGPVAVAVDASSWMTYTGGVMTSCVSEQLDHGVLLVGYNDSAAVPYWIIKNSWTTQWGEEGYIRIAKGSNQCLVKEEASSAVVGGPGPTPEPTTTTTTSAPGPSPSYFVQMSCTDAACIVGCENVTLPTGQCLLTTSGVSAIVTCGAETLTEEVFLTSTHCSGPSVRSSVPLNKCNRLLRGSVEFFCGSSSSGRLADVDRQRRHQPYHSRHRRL", "experiment": "(§1) Inhibition of cruzain", "how_it_was_run": "(§2)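 Recombinant enzyme at 4 nM with Z-Phe-Arg-AMC substrate in buffer A (100 mM Na acetate pH 5.5, 5 mM DTT, 0.001% Triton X-100). Enzyme and inhibitor were preincubated 5 min at 25 °C, then substrate was added. Inhibitor serial dilutions were made in DMSO, 10–10,000 nM. IC50 was read directly from a semi-log plot of rate versus inhibitor concentration.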"}, "[3]": {"experiment": "(§3) Inhibition of Trypanosoma brucei brucei cathepsin B", "how_it_was_run": "(§4)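 Recombinant T. brucei cathepsin B at 40 nM with Z-Phe-Arg-AMC in buffer A (100 mM Na acetate pH 5.5, 5 mM DTT, 0.001% Triton X-100). Enzyme was preincubated 5 min at 25 °C with inhibitor (500–10,000 nM, DMSO serial dilutions) before substrate addition. Cleavage was followed by fluorescence at ex 355/em 460 nm, 25 °C. IC50 was taken from a semi-log rate versus concentration plot.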"}, "[4]": {"molecular_target": "Rhodesain (Trypanosoma brucei rhodesiense) (UniProt Q95PM0)", "sequence (Q95PM0 1-450)": "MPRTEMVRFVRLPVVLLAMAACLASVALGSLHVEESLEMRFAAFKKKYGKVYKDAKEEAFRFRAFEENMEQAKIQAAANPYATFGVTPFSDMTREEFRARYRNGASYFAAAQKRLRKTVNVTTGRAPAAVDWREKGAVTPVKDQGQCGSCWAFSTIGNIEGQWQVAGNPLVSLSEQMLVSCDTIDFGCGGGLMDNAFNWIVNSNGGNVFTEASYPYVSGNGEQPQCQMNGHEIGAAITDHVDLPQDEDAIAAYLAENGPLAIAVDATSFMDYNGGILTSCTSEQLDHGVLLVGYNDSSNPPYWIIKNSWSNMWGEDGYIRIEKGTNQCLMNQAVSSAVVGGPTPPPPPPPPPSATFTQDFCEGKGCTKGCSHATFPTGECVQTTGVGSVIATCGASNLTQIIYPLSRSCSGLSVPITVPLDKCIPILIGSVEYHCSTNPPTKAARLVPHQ", "experiment": "(§5) Inhibition of rhodesain", "set-up": "concentration or dose not given beside the values", "settings": "concentration not given here", "how_it_was_run": "as §2"}, "[5]": {"molecular_target": "Cruzipain (Trypanosoma cruzi) (UniProt P25779)", "experiment": "as §1", "set-up": "concentration or dose not given beside the values", "settings": "concentration not given here", "how_it_was_run": "as §2"}, "[6]": {"system": "Trypanosoma brucei brucei", "experiment": "Antimicrobial activity against Trypanosoma brucei brucei", "type": "functional", "set-up": "concentration or dose not given beside the values"}, "[7]": {"system": "Trypanosoma brucei brucei", "experiment": "as §3", "settings": "concentration not given here", "how_it_was_run": "as §4"}, "[8]": {"molecular_target": "Rhodesain (Trypanosoma brucei rhodesiense, UniProt Q95PM0)", "sequence (Q95PM0 whole entry)": "as the sequence (Q95PM0 1-450) above", "experiment": "as §5", "how_it_was_run": "as §2"}}, "data": [{"smiles": "CC(C)CCNC(=O)[C@H](CC(C)C)NC(=O)[C@H]1OC1C(=O)O", "note": "(single isomer, unassigned)", "values": [{"measurement": "Ratio", "setting": "[1]", "value": 70600}]}, {"smiles": "O=C(N[C@@H](Cc1ccccc1)C(=O)N[C@@H](CCc1ccccc1)C(=O)[C@@H]1CO1)OCc1ccccc1", "values": [{"measurement": "Ratio", "setting": "[1]", "value": 330000}, {"measurement": "IC50", "setting": "[2]", "value": 10, "unit": "nM"}]}, {"smiles": "CN1CCN(C(=O)N[C@@H](Cc2ccccc2)C(=O)N[C@H](/C=C/S(=O)(=O)c2ccccc2)CCc2ccccc2)CC1", "note": "[K-777]", "values": [{"measurement": "IC50", "setting": "[3]", "value": 2000, "unit": "nM"}, {"measurement": "inhibition", "setting": "[4]", "value": 72, "unit": "%"}, {"measurement": "inhibition", "setting": "[5]", "value": 100, "unit": "%"}, {"measurement": "Inhibition", "setting": "[6]", "value": 99, "unit": "%"}]}, {"smiles": "CCOC(=O)[C@H]1O[C@H]1C(=O)[C@H](CCc1ccccc1)NC(=O)[C@H](Cc1ccccc1)NC(=O)OCc1ccccc1", "values": [{"measurement": "Ratio", "setting": "[1]", "value": 82900}, {"measurement": "IC50", "setting": "[3]", "value": "> 1000", "unit": "nM"}, {"measurement": "inhibition", "setting": "[7]", "value": 51, "unit": "%"}, {"measurement": "inhibition", "setting": "[4]", "value": 98, "unit": "%"}, {"measurement": "IC50", "setting": "[8]", "value": 3.5, "unit": "nM"}, {"measurement": "IC50", "setting": "[2]", "value": 20, "unit": "nM"}, {"measurement": "inhibition", "setting": "[5]", "value": 93, "unit": "%"}, {"measurement": "Inhibition", "setting": "[6]", "value": 42, "unit": "%"}]}, {"smiles": "CCOC(=O)[C@@H]1O[C@@H]1C(=O)[C@H](CCc1ccccc1)NC(=O)[C@H](Cc1ccccc1)NC(=O)OCc1ccccc1", "values": [{"measurement": "Ratio", "setting": "[1]", "value": 25200}, {"measurement": "IC50", "setting": "[3]", "value": 400, "unit": "nM"}, {"measurement": "inhibition", "setting": "[7]", "value": 47, "unit": "%"}, {"measurement": "inhibition", "setting": "[4]", "value": 80, "unit": "%"}, {"measurement": "IC50", "setting": "[8]", "value": 30, "unit": "nM"}, {"measurement": "IC50", "setting": "[2]", "value": 50, "unit": "nM"}, {"measurement": "inhibition", "setting": "[5]", "value": 55, "unit": "%"}, {"measurement": "Inhibition", "setting": "[6]", "value": -2, "unit": "%"}]}, {"smiles": "CCOC(=O)[C@@H]1O[C@H]1[C@@H](O)[C@H](CCc1ccccc1)NC(=O)[C@H](Cc1ccccc1)NC(=O)OCc1ccccc1", "values": [{"measurement": "inhibition", "setting": "[7]", "value": 3, "unit": "%"}, {"measurement": "inhibition", "setting": "[4]", "value": 3, "unit": "%"}, {"measurement": "inhibition", "setting": "[5]", "value": 1, "unit": "%"}, {"measurement": "Inhibition", "setting": "[6]", "value": 17, "unit": "%"}]}, {"smiles": "CCOC(=O)[C@H]1O[C@H]1[C@H](O)[C@H](CCc1ccccc1)NC(=O)[C@H](Cc1ccccc1)NC(=O)OCc1ccccc1", "values": [{"measurement": "inhibition", "setting": "[7]", "value": 6, "unit": "%"}, {"measurement": "inhibition", "setting": "[4]", "value": -4, "unit": "%"}, {"measurement": "inhibition", "setting": "[5]", "value": 5, "unit": "%"}, {"measurement": "Inhibition", "setting": "[6]", "value": -37, "unit": "%"}]}, {"smiles": "O=C(N[C@@H](Cc1ccccc1)C(=O)N[C@@H](CCc1ccccc1)C(=O)[C@H]1CO1)OCc1ccccc1", "values": [{"measurement": "Ratio", "setting": "[1]", "value": 128000}, {"measurement": "IC50", "setting": "[2]", "value": "> 1000", "unit": "nM"}]}]}
